The target in series [1] is Voltage-gated inwardly rectifying potassium channel KCNH2 (Homo sapiens, UniProt Q12809). Description: Inhibition of human ERG expressed in CHO cells at -80 mV holding potential after 3 mins by QPatch test. It is filed as cell-based.
Series [2] deals with Rattus norvegicus. The experiment in a line: Toxicity in Sprague-Dawley rat at 60 to 1000 mg/kg, po administered as single dose assessed as mortality measured during 2 weeks post administration. The series is classed as organism-based. To be noted: in vivo, 336 h. In outline: (§1)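 Rats, 30 in total, randomised into three groups. Each received a single oral dose of 60, 250 or 1000 mg/kg on day 1. Poisoning symptoms, mortality, behaviour, water and food consumption and body weight monitored immediately and over 2 weeks.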

Series [3] concerns Staphylococcus aureus. The experiment in a line: In vivo anti-virulence activity against methicillin-resistant Staphylococcus aureus LRSA56 infected in BALB/c mouse model assessed as reduction in bacterial load in heart at 0.1 mg bid for 3.5 days administered intraperitoneally 6 hrs post infection by serial dilution method relative to control. Also noted: scale not given: the % may be the effect or the level left. It is filed as functional. In outline: (§2)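 Mice were infected by retro-orbital injection with LRSA56 (5.0 × 10^7 CFU) or LRSA202 (7.0 × 10^7 CFU). Compound was given intraperitoneally 6 h after infection. […] Log10 CFU was counted in kidneys and hearts, with groups compared by two-tailed Mann-Whitney test.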

A short description of series [4]: AUC (0 to 24 hrs) in Sprague-Dawley rat at 10 mg/kg, po administered as single dose by LC-MS/MS analysis. Also noted: time < 24 hr, dose 10 mg/kg, route oral. The series is classed as ADME, organism-based. The note with it: in vivo.
Series [5] is described as follows: AUC (0 to infinity) in Sprague-Dawley rat at 10 mg/kg, po administered as single dose by LC-MS/MS analysis. The series is classed as ADME, organism-based. Set-up: dose 10 mg/kg, route oral, time infinity. The note with it: in vivo.
In series [6] the test system is Rattus norvegicus. Description: Toxicity in Sprague-Dawley rat at 60 to 1000 mg/kg, po administered as single dose assessed as changes in body weight measured during 2 weeks post administration. The series is classed as organism-based. The note with it: in vivo, 336 h. The gist of the method:
as §1

The nature of series [7]: Inhibition of CrtN in methicillin-resistant Staphylococcus aureus NRS100 assessed as reduction in staphyloxanthin levels after 48 hrs by spectrophotometric method-based pigment inhibition assay.
The test system of series [8] is Staphylococcus aureus. The experiment in a line: Antibacterial activity against Staphylococcus aureus Newman after 24 hrs by broth dilution method. The series is classed as functional. The note with it: Staphylococcus aureus, Newman, 24 h; read-out: MIC. (Dilution methods test growth across graded concentrations, often in twofold steps.)
Series [9] in a line: AUC (0 to infinity) in Sprague-Dawley rat at 5 mg/kg, iv administered as single dose by LC-MS/MS analysis. The series is classed as ADME, organism-based. Also noted: dose 5 mg/kg, time infinity, route intravenous. The note with it: in vivo.
Series [10] is described as follows: Tmax in Sprague-Dawley rat at 10 mg/kg, po administered as single dose by LC-MS/MS analysis. To be noted: in vivo. It is filed as ADME, organism-based.
In the next series the target is Cytochrome P450 3A4 (Homo sapiens, UniProt P08684). Description: Inhibition of CYP3A4 in human liver microsomes using midazolam as substrate upto 10 uM after 5 mins in presence of NADPH by LC-MS/MS analysis. The series is classed as ADME. Background: Microsomes from liver hold many membrane-bound enzymes, among them those of drug oxidation.
In series [11] the test system is Staphylococcus aureus. The experiment in a line: In vivo anti-virulence activity against methicillin-resistant Staphylococcus aureus LRSA56 infected in BALB/c mouse model assessed as reduction in bacterial load in heart at 0.1 mg bid for 3.5 days administered intraperitoneally 6 hrs post infection by serial dilution method relative to linezolid. The series is classed as functional. Set-up: scale not given: the % may be the effect or the level left. The gist of the method:
as §2

The nature of series [12]: Tmax in mouse at 2 mg/kg, iv administered as single dose by LC-MS/MS analysis. To be noted: in vivo. The series is classed as ADME, organism-based.
The target of series [13] is T1, 4,4'-diapophytoene desaturase (4,4'-diaponeurosporene-forming) (Staphylococcus aureus (strain MW2)) (UniProt Q8NUQ6).
T1 sequence (whole entry): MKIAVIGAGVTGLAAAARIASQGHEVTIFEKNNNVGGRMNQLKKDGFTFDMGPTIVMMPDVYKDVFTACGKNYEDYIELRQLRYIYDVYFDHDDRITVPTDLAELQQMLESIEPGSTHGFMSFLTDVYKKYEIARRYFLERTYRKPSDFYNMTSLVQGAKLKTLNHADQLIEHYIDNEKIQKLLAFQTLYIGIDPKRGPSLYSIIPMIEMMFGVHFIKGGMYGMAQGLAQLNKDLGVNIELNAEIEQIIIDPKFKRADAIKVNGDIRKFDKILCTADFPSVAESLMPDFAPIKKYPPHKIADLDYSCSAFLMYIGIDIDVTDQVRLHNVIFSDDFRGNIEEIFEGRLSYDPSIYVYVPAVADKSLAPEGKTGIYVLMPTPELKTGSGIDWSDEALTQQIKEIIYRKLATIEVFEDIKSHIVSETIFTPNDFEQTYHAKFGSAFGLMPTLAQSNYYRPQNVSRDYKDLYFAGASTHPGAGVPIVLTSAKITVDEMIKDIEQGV
The note with it: Staphylococcus aureus subsp. aureus MW2; USA400; 1 uM.

Series [14] has as its system Rattus norvegicus. The experiment in a line: Toxicity in Sprague-Dawley rat at 60 to 1000 mg/kg, po administered as single dose assessed as changes in food consumption measured during 2 weeks post administration. It is filed as organism-based. The note with it: in vivo, 336 h. In outline: as §1
In series [15] the test system is Staphylococcus aureus. Description: In vivo anti-virulence activity against Staphylococcus aureus NRS271 infected in BALB/c mouse model assessed as reduction in bacterial load in kidney at 0.2 mg bid for 3.5 days administered orally 6 hrs post infection by serial dilution method relative to control. The series is classed as functional, organism-based. In outline:
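Mice were infected by retro-orbital injection with Mu50 (4.6 × 10^9 CFU) or NRS271 (3.5 × 10^8 CFU). Oral compound was given b.i.d. for 3.5 d, starting 6 h after infection. Log10 CFU was counted per kidney and per heart.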

Series [16] can be described thus: Half life in Sprague-Dawley rat at 5 mg/kg, iv administered as single dose by LC-MS/MS analysis. The series is classed as ADME, organism-based. The note with it: in vivo.
Series [17] has as its system Rattus norvegicus. The experiment in a line: Toxicity in Sprague-Dawley rat at 60 to 1000 mg/kg, po administered as single dose assessed as poisoning symptoms measured during 2 weeks post administration. The series is classed as organism-based. The note with it: in vivo, 336 h. The gist of the method: as §1
Series [18] relates to Staphylococcus aureus. Description: In vivo anti-virulence activity against Staphylococcus aureus Newman infected in BALB/c mouse model assessed as reduction in bacterial load in kidney at 0.1 mg bid for 3.5 days administered orally 6 hrs post infection by serial dilution method relative to control. It is filed as functional. Also noted: scale not given: the % may be the effect or the level left. The gist of the method: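 Mice got 3.1 × 10^7 CFU S. aureus Newman by retro-orbital injection. Oral compound was given b.i.d. for 3.5 d, starting 6 h after infection. […] Log10 CFU was counted per kidney and per heart.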

Series [19] can be described thus: Clearance in mouse at 2 mg/kg, iv administered as single dose by LC-MS/MS analysis. To be noted: in vivo. It is filed as ADME, organism-based.
The test system of series [20] is Rattus norvegicus. The experiment in a line: Toxicity in Sprague-Dawley rat at 60 to 1000 mg/kg, po administered as single dose assessed as abnormal behavior measured during 2 weeks post administration. The series is classed as organism-based. To be noted: in vivo, 336 h. In outline: as §1
Another series deals with Enterococcus faecium. Description: Antibacterial activity against Enterococcus faecium after 24 hrs by broth dilution method. The series is classed as functional.
Series [21] deals with Staphylococcus aureus. Description: In vivo anti-virulence activity against methicillin-resistant Staphylococcus aureus LRSA202 infected in BALB/c mouse model assessed as reduction in bacterial load in heart at 0.1 mg bid for 3.5 days administered intraperitoneally 6 hrs post infection by serial dilution method relative to control. It is filed as functional, organism-based. The gist of the method:
as §2

For series [22], the system named is Staphylococcus aureus. Description: In vivo anti-virulence activity against methicillin-resistant Staphylococcus aureus XN108 infected in BALB/c mouse model assessed as reduction in bacterial load in heart at 0.1 mg bid for 3.5 days administered intraperitoneally 6 hrs post infection by serial dilution method relative to linezolid. It is filed as functional, organism-based. The gist of the method:
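Mice infected retro-orbitally with S. aureus NF65Y (3.5 × 10^8 CFU) or XN108 (2.1 × 10^8 CFU). Test compound given i.p. b.i.d. starting 6 h post-infection. […] Log10 CFU per kidney and heart counted. Two-tailed Mann−Whitney test.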

Calls of active or inactive are those of the source. The calls are words filed in the database; no cut-off is given here.

In general, IC50 refers to the midpoint of a concentration-inhibition curve. As a reminder, the AUC(0-t) is exposure summed from dosing to a finite time, without extrapolation to infinity. One may read the AUC(0-inf) as the area under the concentration-time curve extrapolated to infinity. As usually defined, the MIC is the least concentration at which growth counts as inhibited. What is called Tmax is the time at which the peak concentration occurs. By half-life is commonly meant the time in which the quantity being followed falls by half. As usually defined, the clearance is the volume of plasma or blood freed of the substance per unit of time.

Chain of Voltage-gated inwardly rectifying potassium channel KCNH2 (Q12809 whole entry): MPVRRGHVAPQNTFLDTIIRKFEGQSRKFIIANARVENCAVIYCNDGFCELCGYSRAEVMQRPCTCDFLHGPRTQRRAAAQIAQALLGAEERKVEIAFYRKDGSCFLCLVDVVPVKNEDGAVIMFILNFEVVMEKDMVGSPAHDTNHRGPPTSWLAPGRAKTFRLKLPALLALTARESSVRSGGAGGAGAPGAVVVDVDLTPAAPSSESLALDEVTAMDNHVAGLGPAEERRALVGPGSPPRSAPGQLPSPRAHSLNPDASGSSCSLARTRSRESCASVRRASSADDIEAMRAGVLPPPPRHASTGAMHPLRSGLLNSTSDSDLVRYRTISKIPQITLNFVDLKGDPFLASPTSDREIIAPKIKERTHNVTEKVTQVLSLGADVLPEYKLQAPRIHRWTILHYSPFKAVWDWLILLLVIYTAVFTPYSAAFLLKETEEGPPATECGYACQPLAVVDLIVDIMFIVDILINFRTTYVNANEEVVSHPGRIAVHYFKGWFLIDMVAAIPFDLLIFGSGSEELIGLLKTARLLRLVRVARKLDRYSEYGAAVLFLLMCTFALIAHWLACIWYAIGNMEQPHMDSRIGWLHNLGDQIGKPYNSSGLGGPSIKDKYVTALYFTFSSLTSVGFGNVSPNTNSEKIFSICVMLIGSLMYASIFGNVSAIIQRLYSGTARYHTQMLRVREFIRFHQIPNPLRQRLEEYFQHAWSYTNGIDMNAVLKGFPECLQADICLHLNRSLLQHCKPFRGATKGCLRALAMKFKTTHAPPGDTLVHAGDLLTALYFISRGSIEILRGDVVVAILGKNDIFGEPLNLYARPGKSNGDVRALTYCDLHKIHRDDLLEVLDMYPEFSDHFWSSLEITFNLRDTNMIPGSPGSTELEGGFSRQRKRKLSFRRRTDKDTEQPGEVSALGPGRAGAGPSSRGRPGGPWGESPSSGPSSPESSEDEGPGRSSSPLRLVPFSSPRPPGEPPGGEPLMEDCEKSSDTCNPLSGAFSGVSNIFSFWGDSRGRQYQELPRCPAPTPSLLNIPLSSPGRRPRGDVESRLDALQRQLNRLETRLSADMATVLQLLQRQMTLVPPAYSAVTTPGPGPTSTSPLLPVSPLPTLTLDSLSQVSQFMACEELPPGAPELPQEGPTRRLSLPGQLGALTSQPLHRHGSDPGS
Chain of Cytochrome P450 3A4 (P08684 whole entry): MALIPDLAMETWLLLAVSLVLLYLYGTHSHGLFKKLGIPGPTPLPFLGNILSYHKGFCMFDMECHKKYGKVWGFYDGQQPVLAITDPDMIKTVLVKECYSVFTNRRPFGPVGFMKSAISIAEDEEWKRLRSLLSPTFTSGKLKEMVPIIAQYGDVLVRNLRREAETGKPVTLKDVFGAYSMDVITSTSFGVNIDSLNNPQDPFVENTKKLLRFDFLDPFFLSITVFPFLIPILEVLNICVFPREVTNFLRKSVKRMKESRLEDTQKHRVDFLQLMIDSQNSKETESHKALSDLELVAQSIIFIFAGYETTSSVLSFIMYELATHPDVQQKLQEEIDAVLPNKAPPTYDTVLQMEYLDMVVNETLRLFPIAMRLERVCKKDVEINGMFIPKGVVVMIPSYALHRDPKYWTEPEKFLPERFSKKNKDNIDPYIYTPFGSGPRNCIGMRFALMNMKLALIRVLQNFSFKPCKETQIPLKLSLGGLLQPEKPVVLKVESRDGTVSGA

In turn, `CN(C/C=C/c1ccc(-c2ccccc2)cc1)Cc1cccc2cc[nH]c12.Cl` had an IC50 in series [1] above 40 µM.
Regarding `CN(C/C=C/c1ccc(-c2ccccc2)cc1)Cc1coc2ccccc12.Cl`, the Activity entry is listed as “Non-Toxic” with Rattus norvegicus [2]; above 81.4% with Staphylococcus aureus [3]; “Non-Toxic” in the series with Rattus norvegicus [6]; above 71.8% with Staphylococcus aureus [11]; “Non-Toxic” in the series with Rattus norvegicus [14]; “Non-Toxic” with Rattus norvegicus [17]. For the same compound, the Activity is recorded as 90% in the series with Staphylococcus aureus [18] and “Non-Toxic” in the series with Rattus norvegicus [20]. In series [4], this compound showed an AUC(0-t) at 24 h of 899 ng·h/mL. Also, the figures for the AUC(0-inf) in series [5] and in series [9] were 930 ng·h/mL and 2860 ng·h/mL, respectively. The IC50 in [7] was 1.2 nM; at Cytochrome P450 3A4, above 10 µM. The MIC in the series with Staphylococcus aureus [8] and with Enterococcus faecium was above 500 µg/mL in each case. The Tmax in series [10] turned out to be 2 h; in [12], 4.8 min. This compound yielded a Survival in [13] of 1%. Also, the outcome in the series with Staphylococcus aureus [15], in the series with Staphylococcus aureus [21] and in the series on Staphylococcus aureus [22] was Active. The same compound had a half-life in [16] of 148 min. In series [19], this compound showed a clearance of 30.7 mL/min/kg.

These data come from ChEMBL document CHEMBL4024779, “Novel Terminal Bipheny-Based Diapophytoene Desaturases (CrtN) Inhibitors as Anti-MRSA/VISR/LRSA Agents with Reduced hERG Activity” (J Med Chem, 2018).
